Calls of active or inactive are those of the source. No cut-off for these calls is given here.

Test [1] in a line: Cell cycle arrest in human PC3 cells assessed as accumulation at G0/G1 phase at 5 uM after 24 hrs by propidium iodide staining-based flow cytometry (reference value: 39.20%). It is filed as functional. The settings on record: PC-3. Summed up: (§1)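 PC-3 cells given compound at 5, 10, 15, 20 or 30 μM, or 0.1% DMSO vehicle, for 24 h; stained with propidium iodide and analysed by flow cytometry for G0/G1, S and G2/M fractions.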

Test [2] is described as follows: Cell cycle arrest in human PC3 cells assessed as accumulation at G2/M phase at 5 uM after 24 hrs by propidium iodide staining-based flow cytometry (reference value: 33.04%). It is filed as functional. To be noted: PC-3. Summed up:
as §1

Test [3] in a line: Cell cycle arrest in human PC3 cells assessed as accumulation at S phase at 20 uM after 24 hrs by propidium iodide staining-based flow cytometry (reference value: 27.26%). It is filed as functional. To be noted: PC-3. Summed up:
as §1

The nature of test [4]: Cell cycle arrest in human PC3 cells assessed as accumulation at G2/M phase at 30 uM after 24 hrs by propidium iodide staining-based flow cytometry (reference value: 33.04%). Type of test: functional. The settings on record: PC-3. Summed up: as §1
The test system of test [5] is PC-3. Kind of test: Induction of apoptosis in human PC3 cells assessed as late apoptotic cells at 5 uM after 24 hrs by annexin V/propidium iodide staining-based flow cytometry (reference value: 2.1%). It is filed as functional. In outline:
(§2)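 Phosphatidylserine exposure in PC-3 cells after 24 h at 0, 5, 10, 20 or 30 μM, by Alexa Fluor 488 annexin V/PI double staining and flow cytometry; early apoptotic = AV+/PI−, late apoptotic or dead = AV+/PI+.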

Test [6] concerns PC-3. The test is described as follows: Induction of apoptosis in human PC3 cells assessed as late apoptotic cells at 10 uM after 24 hrs by annexin V/propidium iodide staining-based flow cytometry (reference value: 2.1%). Type of test: functional. Summed up:
as §2

The test system of test [7] is PC-3. The test is described as follows: Induction of apoptosis in human PC3 cells assessed as late apoptotic cells at 20 uM after 24 hrs by annexin V/propidium iodide staining-based flow cytometry (reference value: 2.1%). Type of test: functional. Summed up: as §2
The test system of test [8] is PC-3. The test is described as follows: Induction of apoptosis in human PC3 cells assessed as late apoptotic cells at 30 uM after 24 hrs by annexin V/propidium iodide staining-based flow cytometry (reference value: 2.1%). It is filed as functional. In outline: as §2
Test [9] deals with PC-3. Kind of test: Induction of apoptosis in human PC3 cells assessed as total apoptotic cells at 30 uM after 24 hrs by annexin V/propidium iodide staining-based flow cytometry. It is filed as functional. Summed up: as §2
Test [10] is described as follows: Induction of apoptosis in human PC3 cells assessed as upregulation of Bax expression after 24 hrs by Western blotting analysis. It is filed as functional, cell-based. The settings on record: PC-3. In outline:
(§3)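 PC-3 cells exposed for 24 h to 0, 1, 5, 10, 20 or 30 μM; Bax, Bcl-2 and activated caspase-3 measured by Western blot, reported as Bax/Bcl-2 value.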

Test [11] in a line: Induction of apoptosis in human PC3 cells assessed as upregulation of Bcl2 expression after 24 hrs by Western blotting analysis. It is filed as functional, cell-based. The settings on record: PC-3, in the assay text read “upregulation of Bax/Bcl2 ratio” for “upregulation of Bcl2 expression”. In outline: as §3
In test [12] the test system is PC-3. Kind of test: Antiproliferative activity against human PC3 cells assessed as reduction in cell viability at 1.5 to 100 uM by WST-8 assay in presence of 50 uM of norepinephrine. Type of test: functional, cell-based. In outline: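 PC-3 cells treated with compound at 100, 75, 50, 25, 12.5, 6.25, 3.0 and 1.5 μM alone or together with norepinephrine (20 or 50 μM); viability by WST-8. Mean ± SEM, two-way ANOVA with post-hoc tests.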

Test [13] addresses T1, Alpha-1A adrenergic receptor (Rattus norvegicus, UniProt P43140).
T1 sequence (P43140 whole entry): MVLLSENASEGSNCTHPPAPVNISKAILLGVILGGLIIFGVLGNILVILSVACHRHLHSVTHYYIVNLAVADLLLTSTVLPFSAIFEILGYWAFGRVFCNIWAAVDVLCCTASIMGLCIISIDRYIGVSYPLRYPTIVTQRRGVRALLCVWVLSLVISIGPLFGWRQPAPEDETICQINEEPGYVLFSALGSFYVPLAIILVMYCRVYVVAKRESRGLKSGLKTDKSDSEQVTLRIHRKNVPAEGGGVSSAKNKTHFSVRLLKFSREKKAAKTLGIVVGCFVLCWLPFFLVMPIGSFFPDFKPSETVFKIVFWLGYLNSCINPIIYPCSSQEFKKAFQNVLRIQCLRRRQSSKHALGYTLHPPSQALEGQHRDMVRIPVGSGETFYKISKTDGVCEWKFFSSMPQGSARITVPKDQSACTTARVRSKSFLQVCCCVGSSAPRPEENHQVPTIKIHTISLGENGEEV
Kind of test: Antagonist activity at Sprague-Dawley rat prostatic vas deferens adrenergic alpha-1A receptor after 20 mins. To be noted: read-out: pA2 (converted). In outline:
(§4)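 Isolated rat tissues (prostatic vas deferens, spleen, thoracic aorta) contracted with cumulative norepinephrine; concentration-response curves recorded in presence of increasing antagonist concentrations, antagonism read as rightward curve shift. Mean ± SEM of five to eight separate experiments.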

Test [14] addresses T2, Alpha-1D adrenergic receptor (Rattus norvegicus, UniProt P23944).
T2 sequence (P23944 whole entry): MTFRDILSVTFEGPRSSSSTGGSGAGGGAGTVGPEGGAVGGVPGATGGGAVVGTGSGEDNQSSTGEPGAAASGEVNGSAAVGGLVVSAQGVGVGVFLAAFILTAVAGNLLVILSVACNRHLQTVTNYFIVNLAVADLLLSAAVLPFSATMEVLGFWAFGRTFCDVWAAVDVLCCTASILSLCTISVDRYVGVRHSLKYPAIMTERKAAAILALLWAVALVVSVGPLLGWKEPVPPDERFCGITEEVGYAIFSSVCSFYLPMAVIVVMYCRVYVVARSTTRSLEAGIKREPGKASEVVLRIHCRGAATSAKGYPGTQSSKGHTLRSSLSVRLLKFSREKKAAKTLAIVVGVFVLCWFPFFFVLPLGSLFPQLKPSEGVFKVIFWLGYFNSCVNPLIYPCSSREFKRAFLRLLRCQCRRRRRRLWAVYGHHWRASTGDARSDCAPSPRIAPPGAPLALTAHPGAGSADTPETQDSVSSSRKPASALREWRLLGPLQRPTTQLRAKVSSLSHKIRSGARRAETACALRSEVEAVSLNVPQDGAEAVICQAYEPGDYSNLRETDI
The test is described as follows: Antagonist activity at Sprague-Dawley rat thoracic aorta adrenergic alpha-1D receptor after 20 mins. To be noted: read-out: pA2 (converted). In outline: as §4

A further test relates to DU-145. Kind of test: Cytotoxicity against human DU145 cells after 48 hrs by WST-8 assay. Type of test: functional, cell-based. The settings on record: DU-145, 48 h.
In another test the test system is LNCaP. Kind of test: Cytotoxicity against human LNCAP cells after 48 hrs by WST-8 assay. Type of test: functional, cell-based.
The species entered for another test is Rattus norvegicus. The test is described as follows: Selectivity ratio for Sprague-Dawley rat prostatic vas deferens adrenergic alpha-1A receptor to Sprague-Dawley rat spleen adrenergic alpha-1B receptor.

As for `COc1ccccc1N1CCN(CCCNC(=O)c2cc3ccccc3n2Cc2ccccc2)CC1`, the Activity in test [1] turned out to be 42.8%; in [2], 33.5%; in test [3] it was 22.2%; in test [4] it was 41.7%; with PC-3 [5] it was 3.5%; in the test on PC-3 [6], 9.2%. The Activity in the test on PC-3 [7] is 17.8%; in the test on PC-3 [8], 32.6%; in the test with PC-3 [9] it was 83%; in test [10] it was “Dose-dependent effect”; in test [11], “Dose-dependent effect”. For the same compound, in the test on PC-3 [12], the result was inactive. The figures for the Kb in test [13] and in test [14] were 0.00741 µM and 0.00275 µM, respectively. In addition, the 50% inhibitory concentration (IC50) with DU-145 was found to be 33.3 µM; with LNCaP, 25.5 µM. Besides, in the test filed under Rattus norvegicus, the Ratio turned out to be 19.1.

The record behind these values is ChEMBL document CHEMBL3414528, “Novel naftopidil-related derivatives and their biological effects as alpha1-adrenoceptors antagonists and antiproliferative agents” (Eur J Med Chem, 2015).
